Test results reported in ChEMBL document CHEMBL2046370, “Beta-carboline alkaloids derived from the ascidian Synoicum sp” (Bioorg Med Chem, 2012).
Converted amounts (≈) assume the structure as drawn.

Legend:
Sortase A = target: T1, Sortase A (Staphylococcus aureus, UniProt Q9S446); experiment: Inhibition of Staphylococcus aureus ATCC 6538p recombinant SrtA; parameters: species or system ATCC 6538p r
T1 sequence (Q9S446 whole entry): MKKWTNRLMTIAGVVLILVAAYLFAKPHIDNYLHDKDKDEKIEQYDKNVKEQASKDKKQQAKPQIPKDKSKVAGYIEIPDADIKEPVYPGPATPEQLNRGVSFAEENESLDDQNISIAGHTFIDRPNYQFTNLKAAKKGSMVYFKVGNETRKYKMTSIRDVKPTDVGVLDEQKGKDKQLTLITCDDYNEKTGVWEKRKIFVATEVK

Escherichia coli = experiment: Antibacterial activity against Escherichia coli ATCC 35270 after 24 hrs; assay type: functional; settings: ATCC 35270, 24 h
Salmonella typhimurium = experiment: Antibacterial activity against Salmonella typhimurium ATCC 14028 after 24 hrs; assay type: functional, Salmonella enterica subsp. enterica serovar Typhimurium; settings: Salmonella enterica, ATCC 14028, 24 h
Candida albicans = experiment: Antifungal activity against Candida albicans ATCC 10231 after 48 to 72 hrs; assay type: functional
Trichophyton rubrum = experiment: Antifungal activity against Trichophyton rubrum IFO 9185 after 48 to 72 hrs; assay type: functional
Bacillus subtilis = experiment: Antibacterial activity against Bacillus subtilis ATCC 6633 after 24 hrs; assay type: functional; settings: ATCC 6633, 24 h
Proteus vulgaris = experiment: Antibacterial activity against Proteus vulgaris ATCC 3851 after 24 hrs; assay type: functional; settings: ATCC 3851, 24 h
Staphylococcus aureus = experiment: Antibacterial activity against Staphylococcus aureus ATCC 6538p after 24 hrs; assay type: functional
[1] = Inhibition of porcine cerebral cortex Na+/K+ ATPase assessed as formation of fluorescent 3-O-methylfluorescein from 3-O-methylfluorescein phosphate by fluorometry; assay type: tissue-based, Sus scrofa
Aspergillus fumigatus = experiment: Antifungal activity against Aspergillus fumigatus HIC 6094 after 48 to 72 hrs; assay type: functional
A549 = experiment: Cytotoxicity against human A549 cells by MTT assay; assay type: functional; settings: read-out: LC50 (the source's name)
[2] = system: Trichophyton mentagrophytes; experiment: Antifungal activity against Trichophyton mentagrophytes IFO 40996 after 48 to 72 hrs; assay type: functional
Micrococcus luteus = experiment: Antibacterial activity against Micrococcus luteus IFC 12708 after 24 hrs; assay type: functional; settings: IFC 12708, 24 h
Isocitrate lyase = Isocitrate lyase (Candida albicans, UniProt Q9P8Q7); experiment: Inhibition of Candida albicans recombinant ICL assessed as formation of glyoxylate phenylhydrazone by spectrophotometry
Method in brief: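 Recombinant enzyme assayed spectrophotometrically with isocitrate and phenylhydrazine present. Absorbance at 324 nm was monitored for glyoxylate phenylhydrazone formation, and IC50 was determined.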

Chain of Isocitrate lyase (Q9P8Q7 whole entry): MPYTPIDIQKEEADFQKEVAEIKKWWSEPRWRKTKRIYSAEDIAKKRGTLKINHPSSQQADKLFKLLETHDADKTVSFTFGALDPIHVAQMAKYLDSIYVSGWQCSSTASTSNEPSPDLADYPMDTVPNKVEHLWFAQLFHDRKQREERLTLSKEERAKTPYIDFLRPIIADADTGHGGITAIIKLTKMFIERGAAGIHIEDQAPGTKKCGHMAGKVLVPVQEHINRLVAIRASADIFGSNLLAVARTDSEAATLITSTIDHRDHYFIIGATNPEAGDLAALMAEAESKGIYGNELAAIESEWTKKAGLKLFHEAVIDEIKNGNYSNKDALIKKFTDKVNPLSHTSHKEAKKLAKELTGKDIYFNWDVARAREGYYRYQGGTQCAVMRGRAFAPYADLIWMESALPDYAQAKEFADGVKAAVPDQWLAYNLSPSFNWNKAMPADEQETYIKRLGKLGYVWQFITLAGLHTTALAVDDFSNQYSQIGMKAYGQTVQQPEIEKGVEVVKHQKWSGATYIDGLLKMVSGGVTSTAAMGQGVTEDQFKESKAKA

Compound | IC50 (Sortase A) | MIC (Escherichia coli) | MIC (Salmonella typhimurium) | MIC (Candida albicans) | MIC (Trichophyton rubrum) | MIC (Bacillus subtilis) | MIC (Proteus vulgaris) | MIC (Staphylococcus aureus) | IC50 [1] | MIC (Aspergillus fumigatus) | CC50 (A549) | MIC [2] | MIC (Micrococcus luteus) | IC50 (Isocitrate lyase)
O=C(c1cc(Br)c(O)c(Br)c1)c1nccc2c1[nH]c1ccc(Br)cc12 [EUDISTOMIN Y6] | > 190 µM | 50 µg/mL (≈ 95.2 µM) | 0.39 µg/mL (≈ 0.743 µM) | > 100 µg/mL | > 100 µg/mL | 1.56 µg/mL (≈ 2.97 µM) | 0.78 µg/mL (≈ 1.49 µM) | 1.56 µg/mL (≈ 2.97 µM) | 10.1 µM | > 100 µg/mL | 60 µM | > 100 µg/mL | 1.56 µg/mL (≈ 2.97 µM) | 
CC1(C)S[C@@H]2[C@H](NC(=O)[C@H](N)c3ccccc3)C(=O)N2[C@H]1C(=O)O [AMPICILLIN] |  | 6.25 µg/mL (≈ 17.9 µM) | 0.78 µg/mL (≈ 2.23 µM) |  |  | 0.78 µg/mL (≈ 2.23 µM) | 0.39 µg/mL (≈ 1.12 µM) | 0.39 µg/mL (≈ 1.12 µM) |  |  |  |  | 0.39 µg/mL (≈ 1.12 µM) | 
O=C(c1ccc(O)cc1)c1nccc2c1[nH]c1ccccc12 [EUDISTOMIN Y1] | > 347 µM | > 100 µg/mL | > 100 µg/mL | 50 µg/mL (≈ 173 µM) | 50 µg/mL (≈ 173 µM) | > 100 µg/mL | > 100 µg/mL | > 100 µg/mL |  | 50 µg/mL (≈ 173 µM) | 59 µM | 100 µg/mL (≈ 347 µM) | > 100 µg/mL | 48.2 µM
Oc1ccc(C(O)c2nccc3c2[nH]c2ccc(Br)cc23)cc1Br (stereo not given) [EUDISTOMIN Y9] | > 223 µM | > 100 µg/mL | > 100 µg/mL | > 100 µg/mL | > 100 µg/mL | > 100 µg/mL | > 100 µg/mL | 6.25 µg/mL (≈ 13.9 µM) | 33.3 µM | > 100 µg/mL | 17.9 µM | > 100 µg/mL | > 100 µg/mL | 
C[C@@H]1O[C@@H](O[C@H]2C[C@@H](O)[C@]3(CO)[C@H]4[C@H](O)C[C@]5(C)[C@@H](C6=CC(=O)OC6)CC[C@]5(O)[C@@H]4CC[C@]3(O)C2)[C@H](O)[C@H](O)[C@H]1O [OUABAIN] |  |  |  |  |  |  |  |  | 6.3 µM |  |  |  |  | 
O=C(O)CC[N+](=O)[O-] |  |  |  |  |  |  |  |  |  |  |  |  |  | 38.6 µM
O=C(c1ccc(O)c(Br)c1)c1nccc2c1[nH]c1ccc(Br)cc12 [EUDISTOMIN Y4] | 163 µM | 50 µg/mL (≈ 112 µM) | 0.39 µg/mL (≈ 0.874 µM) | > 100 µg/mL | > 100 µg/mL | 0.78 µg/mL (≈ 1.75 µM) | 0.39 µg/mL (≈ 0.874 µM) | 3.12 µg/mL (≈ 7.01 µM) | 7.5 µM | > 100 µg/mL | 48.4 µM | > 100 µg/mL | 1.56 µg/mL (≈ 3.5 µM) | 
Oc1ccc(C(O)c2nccc3c2[nH]c2ccccc23)cc1 (stereo not given) [EUDISTOMIN Y8] | > 344 µM | > 100 µg/mL | > 100 µg/mL | > 100 µg/mL | > 100 µg/mL | 100 µg/mL (≈ 344 µM) | > 100 µg/mL | 100 µg/mL (≈ 344 µM) | > 344 µM | > 100 µg/mL | > 344 µM | > 100 µg/mL | 100 µg/mL (≈ 344 µM) | 68.9 µM
C[C@@H]1[C@H](O)[C@@H](C)/C=C/C=C/C=C/C=C/C=C/C=C/C=C/[C@H](O[C@@H]2O[C@H](C)[C@@H](O)[C@H](N)[C@@H]2O)C[C@@H]2O[C@](O)(C[C@@H](O)C[C@@H](O)[C@H](O)CC[C@@H](O)C[C@@H](O)CC(=O)O[C@H]1C)C[C@H](O)[C@H]2C(=O)O [AMPHOTERICIN B] |  |  |  | 0.39 µg/mL (≈ 0.422 µM) | 0.78 µg/mL (≈ 0.844 µM) |  |  |  |  | 0.78 µg/mL (≈ 0.844 µM) |  | 0.39 µg/mL (≈ 0.422 µM) |  | 
COc1cccc2c1C(=O)c1c(O)c3c(c(O)c1C2=O)C[C@@](O)(C(=O)CO)C[C@@H]3O[C@H]1C[C@H](N)[C@H](O)[C@H](C)O1 [DOXORUBICIN] |  |  |  |  |  |  |  |  |  |  | 3.3 µM |  |  | 
Oc1c(Br)cc(C(O)c2nccc3c2[nH]c2ccccc23)cc1Br (stereo not given) [EUDISTOMIN Y10] | > 223 µM | > 100 µg/mL | 12.5 µg/mL (≈ 27.9 µM) | > 100 µg/mL | > 100 µg/mL | 25 µg/mL (≈ 55.8 µM) | 12.5 µg/mL (≈ 27.9 µM) | 25 µg/mL (≈ 55.8 µM) | 122 µM | > 100 µg/mL | > 223 µM | > 100 µg/mL | 12.5 µg/mL (≈ 27.9 µM) | 
O=C(c1cc(Br)c(O)c(Br)c1)c1nccc2c1[nH]c1cc(Br)ccc12 [EUDISTOMIN Y7] | > 190 µM | 50 µg/mL (≈ 95.2 µM) | 0.78 µg/mL (≈ 1.49 µM) | > 100 µg/mL | > 100 µg/mL | 0.78 µg/mL (≈ 1.49 µM) | 0.78 µg/mL (≈ 1.49 µM) | 3.12 µg/mL (≈ 5.95 µM) | 11.3 µM | > 100 µg/mL | 59 µM | > 100 µg/mL | 1.56 µg/mL (≈ 2.97 µM) | 
O=C(c1ccc(O)cc1)c1nccc2c1[nH]c1ccc(Br)cc12 [EUDISTOMIN Y2] | > 272 µM | > 100 µg/mL | 50 µg/mL (≈ 136 µM) | 6.25 µg/mL (≈ 17 µM) | > 100 µg/mL | 25 µg/mL (≈ 68.1 µM) | 25 µg/mL (≈ 68.1 µM) | 50 µg/mL (≈ 136 µM) | 209 µM | > 100 µg/mL | 65.6 µM | > 100 µg/mL | 25 µg/mL (≈ 68.1 µM) | 50.2 µM
O=C(c1cc(Br)c(O)c(Br)c1)c1nccc2c1[nH]c1ccccc12 [EUDISTOMIN Y5] | 146 µM | 100 µg/mL (≈ 224 µM) | 0.78 µg/mL (≈ 1.75 µM) | > 100 µg/mL | > 100 µg/mL | 3.12 µg/mL (≈ 7.01 µM) | 1.56 µg/mL (≈ 3.5 µM) | 6.25 µg/mL (≈ 14 µM) | 19.8 µM | > 100 µg/mL | 85.4 µM | > 100 µg/mL | 3.12 µg/mL (≈ 7.01 µM) | 
Cc1ccc(S(=O)(=O)Oc2ccc(C(O)c3nccc4c3[nH]c3ccc(Br)cc34)cc2Br)cc1 (stereo not given) [EUDISTOMIN Y12] | > 166 µM | > 100 µg/mL | > 100 µg/mL | > 100 µg/mL | > 100 µg/mL | > 100 µg/mL | > 100 µg/mL | > 100 µg/mL |  | > 100 µg/mL | 63.3 µM | > 100 µg/mL | > 100 µg/mL | > 166 µM
OC(c1ccccc1)c1nccc2c1[nH]c1ccc(Br)cc12 (stereo not given) [EUDISTOMIN Y13] | > 283 µM | > 100 µg/mL | > 100 µg/mL | > 100 µg/mL | > 100 µg/mL | 100 µg/mL (≈ 283 µM) | > 100 µg/mL | > 100 µg/mL |  | > 100 µg/mL | 49 µM | > 100 µg/mL | 100 µg/mL (≈ 283 µM) | > 283 µM
O=C(c1ccc(O)c(Br)c1)c1nccc2c1[nH]c1ccccc12 [EUDISTOMIN Y3] | > 272 µM | 100 µg/mL (≈ 272 µM) | 6.25 µg/mL (≈ 17 µM) | > 100 µg/mL | > 100 µg/mL | 12.5 µg/mL (≈ 34 µM) | 6.25 µg/mL (≈ 17 µM) | 12.5 µg/mL (≈ 34 µM) | 22.5 µM | > 100 µg/mL | 253 µM | > 100 µg/mL | 12.5 µg/mL (≈ 34 µM) | > 272 µM
Oc1c(Br)cc(C(O)c2nccc3c2[nH]c2ccc(Br)cc23)cc1Br (stereo not given) [EUDISTOMIN Y11] | > 190 µM | 100 µg/mL (≈ 190 µM) | 3.12 µg/mL (≈ 5.93 µM) | > 100 µg/mL | > 100 µg/mL | 3.12 µg/mL (≈ 5.93 µM) | 3.12 µg/mL (≈ 5.93 µM) | 6.25 µg/mL (≈ 11.9 µM) | 32.8 µM | > 100 µg/mL | > 190 µM | > 100 µg/mL | 3.12 µg/mL (≈ 5.93 µM) | 
